ChEMBL document CHEMBL1124663, “Design, synthesis, antineoplastic activity, and chemical properties of bis(carbamate) derivatives of 4,5-bis(hydroxymethyl)imidazole” (J Med Chem, 1989)

Assays:
[1] = system: Mus musculus; experiment: Body weight difference (BWD) of test animals administered with 50 mg/kg compound is determined on day 5 for P388 tumor cells; type: functional
Summary of the method: (§1)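 P388 leukaemia: about 10^6 cells in ascitic fluid inoculated ip on day 0 (CD2F1 mice). Compound given ip in normal saline as a freshly prepared solution or suspension, once daily on days 1–5. Treated-minus-control body weight difference in g, taken as day 5 minus day 1 weight. Groups of six.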

[2] = system: Mus musculus; experiment: Body weight difference (BWD) of test animals administered with 200 mg/kg compound is determined on day 5 for L1210 tumor cells; type: functional
Summary of the method: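 L1210 leukaemia: 10^5 cells implanted ip on day 0 in mice. Freshly prepared saline suspension given ip once daily on days 1–5. Body weight difference in g (treated minus control) taken as day 5 minus day 1. Six animals per dose.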

[3] = system: Mus musculus; experiment: Body weight difference (BWD) of test animals administered with 25 mg/kg compound is determined on day 14 for M5076 minus 1 tumor cells; type: functional
Summary of the method: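 M5076 sarcoma: 10^6 cells inoculated ip on day 0 in B6C3F1 mice. Fresh saline suspension dosed ip every fourth day, on days 1, 5, 9 and 13. Body weight difference in g (treated minus control) taken as day 14 minus day 1. Ten mice per group.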

[4] = system: Mus musculus; experiment: Body weight difference (BWD) of test animals administered with 100 mg/kg compound is determined on day 5 for P388 tumor cells; type: functional; summary of the method: as §1
[5] = system: Mus musculus; experiment: Ability of 12.5 mg/kg of compound to kill L1210 tumor cells in mice is expressed as the log of the tumor cell population at the onset of treatment minus the log of the tumor cell population at the end of treatment; type: functional
Summary of the method: (§2)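 L1210 leukemia, 10^5 cells implanted ip on day 0. Drug given ip daily on days 1-5 as a saline suspension freshly prepared before each injection. Read-out is median survival of treated versus control mice (% T/C), and log cell kill is derived from it.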

[6] = system: Mus musculus; experiment: Ability of 200 mg/kg of compound to kill M5076 tumor cells in mice is expressed as the log of the tumor cell population at the onset of treatment minus the log of the tumor cell population at the end of treatment; type: functional
Summary of the method: (§3)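 M5076 sarcoma, 10^6 cells ip on day 0 in B6C3F1 mice. Drug given ip as a fresh saline suspension every fourth day (days 1, 5, 9, 13). % T/C is median survival of treated versus control mice, counting long-term survivors. Cures are 60-day survivors. Log cell kill is derived from this.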

[7] = system: Mus musculus; experiment: Ability of 25 mg/kg of compound to kill L1210 tumor cells in mice is expressed as the log of the tumor cell population at the onset of treatment minus the log of the tumor cell population at the end of treatment; type: functional; summary of the method: as §2
[8] = system: Mus musculus; experiment: Ability of 100 mg/kg of compound to kill L1210 tumor cells in mice is expressed as the log of the tumor cell population at the onset of treatment minus the log of the tumor cell population at the end of treatment; type: functional; summary of the method: as §2
[9] = system: Mus musculus; experiment: The toxicity day was evaluated on day 5 for L1210 tumor cells of test animals dosed with 12.5 mg/kg of compound; 6/6; type: functional
Summary of the method: (§4)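 L1210 leukaemia, 10^5 cells, implanted ip on day 0. Freshly prepared saline suspension dosed ip daily on days 1-5. Toxicity evaluated on day 5 as survivors over animals in the initial test group.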

[10] = system: Mus musculus; experiment: Toxicity day evaluation was carried out on day 5 for animal dosed with 6.25 mg/kg compound; 5/6; type: organism-based; parameters: dose 6.25 mg/kg; details: in vivo
[11] = system: Mus musculus; experiment: The toxicity day was evaluated on day 5 for L1210 tumor cells of test animals dosed with 25 mg/kg of compound; 6/6; type: functional; summary of the method: as §4
[12] = system: Mus musculus; experiment: The toxicity day was evaluated on day 5 for L1210 tumor cells of test animals dosed with 50 mg/kg of compound; 6/6; type: functional; summary of the method: as §4
[13] = system: Mus musculus; experiment: Toxicity day evaluation was carried out on day 5 for animal dosed with 50 mg/kg compound; 6/6; type: organism-based; parameters: dose 50 mg/kg; details: in vivo
[14] = system: Mus musculus; experiment: The toxicity day was […] tumor cells of test animals dosed with 400 mg/kg of compound; 1/10; type: functional, M5076
Summary of the method: (§5)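 M5076 sarcoma, 10^6 cells, inoculated ip into B6C3F1 mice on day 0. Fresh saline suspension given ip every fourth day (days 1, 5, 9, 13). Toxicity survivors were scored on day 5 as survivors over initial group. Body-weight difference was day 14 minus day 1.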

[15] = system: Mus musculus; experiment: The toxicity day was evaluated on day 5 for L1210 tumor cells of test animals dosed with 100 mg/kg of compound; 6/6; type: functional; summary of the method: as §4
[16] = system: Mus musculus; experiment: Ability of 50 mg/kg of compound to kill L1210 tumor cells in mice is expressed as the log of the tumor cell population at the onset of treatment minus the log of the tumor cell population at the end of treatment; type: functional; summary of the method: as §2
[17] = system: Mus musculus; experiment: The percent of the median survival time of test mice compared to control mice, administered with 100 mg/kg compound on day 5 for L1210 tumor cells; type: functional; summary of the method: as §2
[18] = system: Mus musculus; experiment: The percent of the median survival time of test mice compared to control mice, administered with 12.5 mg/kg compound on day 5 for L1210 tumor cells; type: functional; summary of the method: as §2
[19] = system: Mus musculus; experiment: The percent of the median survival time of test mice compared to control mice, administered with 200 mg/kg compound on day 14 for M5076 minus 1 tumor cells; type: functional; summary of the method: as §3
[20] = system: Mus musculus; experiment: The percent of the median survival time of test mice compared to control mice is % T/C which refers to tumor size in this case. It is determined for mice administered with 100 mg/kg compound on day 11 for MX-1 tumor cells; type: functional; details: route intraperitoneal
Summary of the method: (§6)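 Human MX-1 mammary xenograft, a 1 mm3 (0.5 mg) tumor fragment implanted under the renal capsule of NCR-nu mice on day 0. Drug given ip as a fresh saline suspension on days 1, 5 and 9. Tumor size is assessed on day 11. A negative % T/C is percent shrinkage relative to the initial implant. Survivors in the toxicity group are […].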

[21] = system: Mus musculus; experiment: The percent of the median survival time of test mice compared to control mice is determined for mice administered with 50 mg/kg compound; type: functional
[22] = system: Mus musculus; experiment: Ability of 6.25 mg/kg of compound to kill tumor cells in mice is expressed as the log of the tumor cell population at the onset of treatment minus the log of the tumor cell population at the end of treatment; type: functional
[23] = system: Mus musculus; experiment: The toxicity day was evaluated on day 0 for LOX tumor cells of test animals dosed with 100 mg/kg of compound; 6/6; type: functional
[24] = system: Mus musculus; experiment: The toxicity day was evaluated on day 0 for LOX tumor cells of test animals dosed with 25 mg/kg of compound; 6/6; type: functional
[25] = system: Mus musculus; experiment: The toxicity day was evaluated on […] for MX-1 tumor cells of test animals dosed with 200 mg/kg of compound; 1/6; type: functional; summary of the method: as §6
[26] = system: Mus musculus; experiment: The toxicity day was evaluated […] for M5076 minus 1 tumor cells of test animals dosed with 200 mg/kg of compound; 10/10; type: functional; summary of the method: as §5
[27] = system: Mus musculus; experiment: The percent of the median survival time of test mice compared to control mice, administered with 25 mg/kg compound on day 14 for M5076 minus 1 tumor cells; type: functional; summary of the method: as §3
[28] = system: Mus musculus; experiment: Body Weight Difference (BWD) of test animals administered with 12.5 mg/kg compound is determined on day 5 for P388 tumor cells; type: functional; summary of the method: as §1
[29] = system: Mus musculus; experiment: Body weight difference (BWD) of test animals administered with 100 mg/kg compound is determined on day 10 for LOX tumor cells.

SMILES: CNC(=O)OCc1nc(SC)n(C)c1COC(=O)NC
- BWD [1]: -2.6 g
- BWD [2]: -3.6 g
- BWD [3]: -2 g
- BWD [4]: -4.1 g
- KE [5]: -2.35
- KE [6]: 0.98
- KE [7]: -2.23
- KE [8]: -0.29
- Survivors / animals tested [9]: 6
- Survivors / animals tested [10]: 5
- Survivors / animals tested [11]: 6
- Survivors / animals tested [12]: 6
- Survivors / animals tested [13]: 6
- Survivors / animals tested [14]: 1
- Survivors / animals tested [15]: 6
- KE [16]: -1.94
- T/C [17]: 145%
- T/C [18]: 103%
- T/C [19]: 184%
- T/C [20]: -73%
- T/C [21]: 184%
- KE [22]: -0.83
- Survivors / animals tested [23]: 6
- Survivors / animals tested [24]: 6
- Survivors / animals tested [25]: 1
- Survivors / animals tested [26]: 10
- T/C [27]: 122%
- BWD [28]: -1.2 g
- BWD [29]: -5.1 g
